Test results: PubChem BioAssay AID1242 (PCMD, 2008)
Among all 120,000 compounds or so, about 20 (0.02%) were called active. This excerpt belongs to a sample that is enriched for actives. Unmarked numbers belong to inactive results.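 The calls were made as follows: active = inhibition above 30.3% in the primary screen of four-compound pools, then above 30% when the compound was retested; inconclusive = passed the primary limit but could not be retested; inactive = the rest.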

experiment: clotrimazole potentiators killing C. albicans biofilm, primary screen, 4-compound mixtures (AID 1242);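 also: compounds exposed to preformed 24 h biofilms for 48 h; 0% = untreated biofilm control and 100% = clotrimazole plus chlorhexidine kill blank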; settings: C. albicans biofilm persisters + clotrimazole, fluorescence viability, primary screen in compound mixtures, hits give high values; at 7.6 µM unless noted
Outline: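 Test system: C. albicans CAF4-2 wild-type biofilms; buffer or medium: RPMI/MOPS medium, pH 7.0; schedule: 24 h biofilm formation, then 48 h compound exposure, 37 °C; detection: Alamar Blue fluorescence; measure: percent inhibition of biofilm viability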

SMILES	inhibition [%]
CC1Cc2ccccc2N1S(=O)(=O)c1ccc(Cl)nc1 (stereo unspecified)	14.3
Cc1cc2nc(C(F)(F)F)cc(-c3cccs3)n2n1	8.23
COc1ccc(C(=O)C2CCCN(C(=O)c3cc4nc(C)cc(C)n4n3)C2)cc1F (stereo unspecified)	16.6
CCOC(=O)C1(Cc2cccc(OC)c2)CCN(C(C)COC)CC1 (stereo unspecified)	14.5
NCC(=O)c1cccc2ccc[n+]([O-])c12	12.9
N=c1c2c3c(sc2ncn1N)CCCC3	20.4
CCOC(=O)CN1CCC(c2ccccc2)CC1	13.7
Cc1cc(N)n(-c2ccc(S(=O)(=O)N3CCCC3)cc2[N+](=O)[O-])n1	11.7
CC(=O)c1cccc(-n2nnnc2SCC(=O)NNC(=O)C2CCCCC2)c1	5.73
C/C(=N/Nc1ccc(Cl)cc1)c1cnnc(-c2ccccc2)n1	7.24
COc1ccc(Cl)cc1N(CC(=O)N/N=C/c1ccc(OCC(N)=O)cc1)S(C)(=O)=O	20.2
S=C(NCCc1ccccc1)N1CCn2cccc2C1c1ccncc1 (stereo unspecified)	11.1
COc1ccccc1C(c1nnnn1CC1CCCO1)N1CCN(c2ccccc2)CC1 (stereo unspecified)	29.3
COc1ccc(NC(=O)CSc2nnc(-c3ccccc3F)n2C2CC2)cc1S(N)(=O)=O	7.66
O=C(Cn1c(N2CCN(C/C=C/c3ccccc3)CC2)nc2ccccc21)c1ccccc1	9.46
CCC(C)(C)NC(=O)CN(C(=O)CCC(=O)Nc1cc(C)ccn1)c1ccc2c(c1)OCCO2	1.7
Cc1ccc(OCC(=O)NC(C)c2ccccc2)c([N+](=O)[O-])n1 (stereo unspecified)	8.35
CCc1cc2c(=O)c(-c3nc4ccccc4n3C)c(CCCC(=O)O)oc2cc1OC(=O)C(C)(C)C	14.2
COC(=O)Cc1ccc(NC(=S)NCc2ccco2)cc1	1.39
Cc1ccc(Cl)cc1NC(=O)C1CCN(S(C)(=O)=O)CC1	-19.3
CSc1nc(C)nc(C2CC2)c1C#N	26.1
CCc1nc2sc(C(=O)O)c(N)c2c2c1CCCC2	17.7
O=C1Nc2cc(Cl)c(Cl)cc2N(O)N1c1ccccc1Cl	16.7
CC1=CC=CC2=N/C(=N\S(=O)(=O)c3ccc(F)cc3F)c3ccccc3CN12	14.1

SMILES	inhibition [%]
NNC(=O)c1cccc(COCC(F)(F)C(F)F)c1	11.2
CC(C)(C)n1nc2c(c1NC(=O)c1cc3ccccc3o1)CSC2	8.07
CC(=O)NC(=S)Nc1ccc(NC(=O)c2cccnc2)cc1	26.7
CN(c1ccccc1)S(=O)(=O)c1ccc(Cl)c(C(=O)OCC(N)=O)c1	9.93
COc1ccc2nc(Nc3nc(-c4ccncc4)cs3)sc2c1	12.3
COCCCNC(=O)Cn1c(=O)n(Cc2ccccc2Cl)c(=O)c2cc(OC)c(OC)cc21	5.13
COc1ccc(N=C(C)c2sc3ccccc3c2O)cc1	24.2
Cc1ccc(Cl)c(OCC(=O)NN2CCN(C)CC2)c1	16.5
CC1=C(C)CC(C(=O)NC(C)CCc2ccccc2)C(C(=O)O)C1 (stereo unspecified)	-32
C/C(CCc1ccccc1)=N\NC(=O)c1ccc(CN2CCOCC2)cc1	20.4
COc1ccc(S(=O)(=O)N(C)CC(=O)N2CCCC2)cc1Cl	15.4
COc1ccc(/C=N/NC(=O)CNC(=O)c2ccc(S(=O)(=O)N3CCCC3)cc2)c(OC)c1	1.69
O=C(Cc1ccc(F)cc1)N/N=C/c1ccc2c(c1)OCO2	-22.6
Cc1nnc(Nc2ccccc2F)s1	16.6
CCC(=O)c1ccc(N2CCN(C(=O)c3cc([N+](=O)[O-])ccc3F)CC2)c(F)c1	-4.84
Cn1c(SCC(=O)NC2CCCCC2)nnc1-c1ccc(N)cc1	21.9
COc1ccc(C(=O)NCC(=O)N/N=C/c2ccc([N+](=O)[O-])s2)cc1OC	20.6
C/C(=N/OC(=O)c1c(-c2c(F)cccc2Cl)noc1C)c1cnccn1	10.3
CC(=O)N/C(=C\c1ccc(F)cc1)C(=O)NC(Cc1ccccc1)C(=O)O (stereo unspecified)	14.6
N#Cc1c(NCCO)ccc([N+](=O)[O-])c1NCCO	15.9
Nn1c(SCc2ccccc2)nnc1C1CCCCC1	25.1
Cc1ccc(C(=O)O)cc1N1C(=O)CCCC1=O	29.3
O=C(O)CC/C(=N\NC(=O)c1ccc(F)cc1)c1ccc(Br)cc1	0.26
O=C1COc2ccc(C(=O)COC(=O)c3cccnc3Cl)cc2N1	3.67

SMILES	inhibition [%]
Cn1c(=O)c2c(ncn2CC(=O)N/N=C/c2cn[nH]c2-c2ccc(F)cc2)n(C)c1=O	8.1
CCOC(=O)c1c(CN(C)C)n(-c2ccccc2)c2cc(Br)c(O)cc12	6.02
O=C(NCCN1CCOCC1)c1ccc2c(c1)N(Cc1ccc(Cl)cc1)CCS2	-21.2
Cc1cccc(NC(=S)NCCc2ccc(F)cc2)c1C	13.3
Cc1ccc(N2C(=O)SC(N(CC(=O)O)c3ccc(C)cc3)C2=O)cc1 (stereo unspecified)	30.1
COc1cc(OC)c(C(=O)OCC(=O)N2CC(=O)Nc3ccccc32)cc1OC	16
Cc1nn(C)c(C)c1CN(C(=O)CCc1nnc(Cc2c[nH]c3ccccc23)o1)C(C)C	21.1
C/C(=N\NC(=O)c1cccnc1)c1ccc(-c2ccccc2)cc1	11.8
Cc1ccc(S(=O)(=O)N(CC(=O)NN=C2CCN(C)CC2)c2ccc(F)cc2)cc1	12.2
CC(CO)(CO)NC(=O)c1ccc(=O)[nH]n1	20.4
NNC(=O)C1CC(O)CN1S(=O)(=O)c1ccc(Cl)cc1 (stereo unspecified)	-0.83
Cc1ccccc1NC(=O)NNC(=O)OC(C)(C)C	17.1
COc1ccc(C(=O)CSc2nnnn2C)c(OC)c1	0.17
CC(=O)Nc1ccc(S(=O)(=O)NC2(C(F)(F)F)C(=O)NC(C)=C2C#N)cc1 (stereo unspecified)	25.1
O=C(Nc1nnc(C2CC2)s1)C1=NN(C2CCS(=O)(=O)C2)C(=O)CC1 (stereo unspecified)	7.46
COc1cccc(/C=C/C(=O)Nc2ccc3c(c2)OCCO3)c1	21.2
O=C(CC1CCCCC1)NCc1ccc(F)cc1	14.7
Cc1ccc(CN2CCN(Cc3ccc(OCCO)cc3)CC2CCO)o1 (stereo unspecified)	19.8
COC(=O)c1cc(C(=O)OCC(=O)Nc2cc(C)on2)cc([N+](=O)[O-])c1	19.1
Cc1nc(=O)c(-c2ccccc2)c(C)n1-c1ccc(Br)cc1	15.2
O=C(CCc1ccccc1)NCCc1cccs1	19.8
Cc1ccc(C(=O)NNc2ncnc3ccccc23)cc1	25.7
CCOC(=O)C1CCN(c2ncnc3c2c(-c2ccccc2)cn3-c2ccc(C)cc2)CC1	10.1
O=C1CC(Cc2ccc(Cl)cc2)C(=O)N1c1cc(Cl)ccn1 (stereo unspecified)	15.9

SMILES	inhibition [%]
CCc1ccccc1NC(=O)CSc1nnc(CCNC(=O)OC(C)(C)C)o1	24.5
O=C(O)c1cccc(NC(=O)c2cc(-c3cccc(Cl)c3)nc3ccccc23)c1	16.3
Cn1cnnc1SCC(=O)Nc1ccc(N2CCOCC2)cc1	1.33
COc1c(C)cc(C(=O)C2CCCN(S(=O)(=O)c3c(C)noc3C)C2)cc1C (stereo unspecified)	2.3
COc1cc(N2C(=O)c3ccccc3C2=O)c(Cl)cc1C(=O)OCC(=O)N1CCOCC1	3.87
COc1ccc(CCNC(=O)C(=O)Nc2ccc3nc4n(c(=O)c3c2)CCCCC4)cc1OC	5.01
O=C(O)c1ccc(/C=N/NC(=S)NCc2ccccc2)cc1	10.6
COc1ccc(-c2[nH]ncc2CN(Cc2nccn2C)C(C)C)cc1F	6.59
Cc1ccc(NC(=O)c2ccccn2)cc1S(=O)(=O)N1CCOCC1	7.29
Cc1ccc(NC(=S)N(CCN(C)C)Cc2cccs2)cc1C	17.2
O=[N+]([O-])c1cccc2ncccc12	12.4
COc1cccc(N2C(=O)CC(N3CCc4ccccc4C3)C2=O)c1 (stereo unspecified)	17.8
CCOc1cc(NC(=S)NCc2ccco2)c(OCC)cc1NC(=O)c1ccco1	2.67
N/C(=N\OC(=O)c1ccc2c(c1)OCO2)c1ccc(Br)cc1	8.49
CC(=O)Cn1ncc(N2CCOCC2)c(Br)c1=O	-3.05
Cn1nnnc1SCC(=O)NNC(=O)c1ccc(Br)cc1	11.2
CCCCN(C(=O)COc1ccc(NC(C)=O)cc1)C1CCS(=O)(=O)C1 (stereo unspecified)	12.9
O=C(c1cn2ccccc2n1)N1CCc2c([nH]c3ccccc23)C1c1ccccn1 (stereo unspecified)	0.31
O=c1[nH]c(N2CCN(Cc3ccc4c(c3)OCO4)CC2)nc2c1CCCC2	6.65
CCOC(=O)c1c(-c2cccc(N)c2)cn2ccccc12	6.08
O=C(Nc1ccc2c(c1)C(=O)OC2)Nc1cccc2ccccc12	-1.47
CC(Oc1ccc(Br)cc1Br)C(=O)NC1CCCC1 (stereo unspecified)	19.2
COc1ccc(CC(=O)NCC(=O)N/N=C/c2cc(Br)ccc2OC)cc1	19.3
CCOC(=O)/C(C#N)=C/c1ccc(N2CCCCC2)cc1	16.2
